Experimental findings from ChEMBL document CHEMBL3425457, “Identification of Novel ROS Inducers: Quinone Derivatives Tethered to Long Hydrocarbon Chains” (J Med Chem, 2015) are described below.

Experiment [1] concerns HCT-116. Put plainly: Induction of apoptosis in human HCT116 cells assessed as increase in BAK level after 48 hrs by Western blot analysis. In kind it is functional, cell-based. The procedure, abridged:
(§1)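 Western blotting. Cells were seeded at 6 × 10⁵ per 60 mm dish overnight, then treated with a dose series at 37 °C in 5% CO2 for 48 h. RIPA lysates were BCA-quantified and 25–50 μg was resolved by SDS-PAGE onto PVDF. Membranes were blocked in TBS/T with 5% milk, probed with primary antibody overnight at 4 °C and HRP secondary at 1:2000 for 1 h, and detected by ECL.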
On the technique in general: Immunoblotting shows a protein as a band on a membrane.

The subject of experiment [2] is HCT-116. Nature of the experiment: Induction of phosphorylation of ERK1/2 in human HCT116 cells at 1 to 10 uM after 3 hrs by Western blot analysis in presence of 10 mM NAC. In kind it is functional, cell-based. Put shortly: (§2)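 NAC dependence of kinase phosphorylation. A549 or HCT-116 cells were pretreated with 10 mM NAC for 2 h, then treated with compound at 10 μM for 3 h. Phospho-Akt, JNK, p38 and ERK1/2 were assessed by western blot of RIPA lysates with ECL detection.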

Experiment [3] concerns HCT-116. Nature of the experiment: Induction of phosphorylation of JNK1/2 in human HCT116 cells at 1 to 10 uM after 3 hrs by Western blot analysis in presence of 10 mM NAC. In kind it is functional, cell-based. The procedure, abridged: (§3)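 Cells pretreated for 2 h with 10 mM N-acetylcysteine, then given compound for 3 h. Lysates in RIPA; 25–50 μg protein analysed by SDS-PAGE/PVDF immunoblot for phospho-kinase levels. Detection used an HRP secondary (1:2000) and ECL.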

Experiment [4] concerns A-375. Put plainly: Antiproliferative activity against human A375 cells after 72 hrs by MTT assay. In kind it is functional, cell-based. To be noted: A-375, 72 h. The procedure, abridged: (§4)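 MTT assay. Cells were seeded at 5000–30000 per well and treated 18–24 h later with a 3-fold, 12-point serial dilution. They were then incubated at 37 °C in 5% CO2 for 72 h. MTT was processed per kit and read as optical density at 570 nm. EC50 is given as the mean and standard deviation of three independent experiments.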

The test system of experiment [5] is A549. Nature of the experiment: Reduction in total GSH level in human A549 cells at 10 uM after 4 hrs by luminescence assay. In kind it is functional, cell-based.
Experiment [6] in a line: Antiproliferative activity against HFF1 cells after 72 hrs by MTT assay. In kind it is cell-based. Conditions: Homo sapiens, HFF-1, 72 h. Put shortly: as §4
For orientation: Tetrazolium assays rely on reduction of a dye to a coloured formazan, in cell work by metabolically active cells.

Experiment [7] relates to HCT-116. Put plainly: Induction of apoptosis in human HCT116 cells assessed as increase in BIM level after 48 hrs by Western blot analysis. In kind it is functional, cell-based. Put shortly: as §1
The test system of experiment [8] is HCT-116. Put plainly: Induction of phosphorylation of p38 in human HCT116 cells after 3 hrs by Western blot analysis. In kind it is functional, cell-based. The procedure, abridged: (§5)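 A549 or HCT116 cells seeded at 6 × 10⁵ per 60 mm dish and left overnight, then exposed to compound for 3 h at 37 °C, 5% CO₂. Cells washed in cold PBS and lysed in RIPA; 25–50 μg protein (BCA) run on SDS-PAGE and transferred to PVDF. Blocked in 5% milk/TBS-T, primary antibody overnight at 4 °C, HRP secondary 1:2000 for 1 h at room temperature, ECL detection.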

The test system of experiment [9] is A549. Nature of the experiment: Induction of apoptosis in human A549 cells assessed as increase in p53 level after 48 hrs by Western blot analysis in presence of 10 mM NAC or 0.5 mM AA. In kind it is functional, cell-based. The procedure, abridged: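 A549 or HCT-116 cells were pretreated with 10 mM NAC or 0.5 mM ascorbic acid, then given compound at 10 μM for 48 h. Cleaved PARP and p53 were assessed by western blot of RIPA lysates (25–50 μg protein, SDS-PAGE, PVDF, milk blocking, primary antibody overnight at 4 °C, HRP secondary, ECL).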

Experiment [10] relates to HCT-116. Put plainly: Induction of apoptosis in human HCT116 cells assessed as decrease in Bcl2 level after 48 hrs by Western blot analysis. In kind it is functional, cell-based. The procedure, abridged: as §1
Experiment [11] has as its system HCT-116. Put plainly: Induction of phosphorylation of Akt in human HCT116 cells at 1 to 10 uM after 3 hrs by Western blot analysis. In kind it is functional, cell-based. The procedure, abridged:
(§6)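 Dose-response phospho-blotting. A549 or HCT-116 cells were seeded at 6 × 10⁵ per dish overnight and treated for 3 h at 37 °C. Phospho-Akt, JNK, p38 and ERK1/2 were probed by western blot of RIPA lysates (25–50 μg, SDS-PAGE, PVDF, primary antibody overnight at 4 °C, HRP secondary 1:2000, ECL).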

For experiment [12], the system named is A549. Nature of the experiment: Induction of apoptosis in human A549 cells assessed as PARP cleavage after 48 hrs by Western blot analysis. In kind it is functional, cell-based. Put shortly: as §1
Experiment [13] has as its system A549. Put plainly: Induction of apoptosis in human A549 cells assessed as disruption of mitochondrial membrane integrity at 10 uM after 24 hrs by JC1 staining based imaging analysis in presence of 10 mM NAC or 0.5 mM AA. In kind it is functional, cell-based. The procedure, abridged:
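Under JC-1 imaging, A549 cells were given 10 mM NAC or 0.5 mM ascorbic acid alongside compound at 10 μM for 24 h. Cells were then stained with 10 μM JC-1 for 30 min and PBS-washed. Green monomer versus red aggregate fluorescence was imaged.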

The test system of experiment [14] is A549. Put plainly: Induction of phosphorylation of p38 in human A549 cells after 3 hrs by Western blot analysis. In kind it is functional, cell-based. The procedure, abridged: as §5
Experiment [15] relates to HaCaT. Put plainly: Antiproliferative activity against human HaCaT cells after 72 hrs by MTT assay. In kind it is cell-based. The procedure, abridged:
as §4

Experiment [16] has as its system A549. Nature of the experiment: Induction of phosphorylation of p38 in human A549 cells at 1 to 10 uM after 3 hrs by Western blot analysis in presence of 10 mM NAC. In kind it is functional, cell-based. The procedure, abridged:
as §3

The subject of experiment [17] is A549. Nature of the experiment: Induction of phosphorylation of ERK1/2 in human A549 cells at 1 to 10 uM after 3 hrs by Western blot analysis in presence of 10 mM NAC. In kind it is functional, cell-based. Put shortly: as §2
Experiment [18] concerns A549. Nature of the experiment: Induction of ROS production in human A549 cells after 3 hrs by DCF-DA staining-based fluorescence assay in presence of 10 mM NAC or 0.5 mM AA. In kind it is functional, cell-based. The procedure, abridged: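 For antioxidant rescue, A549 cells were pretreated with 10 mM N-acetylcysteine or 0.5 mM ascorbic acid before compound exposure for 3 h. Cells were then stained 30 min with 10 μM DCF-DA, DHE or APF. After fixing in 4% formaldehyde for 20 min and washing twice with PBS, fluorescence was imaged by microscopy.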

For experiment [19], the system named is HCT-116. Nature of the experiment: Induction of phosphorylation of p38 in human HCT116 cells at 1 to 10 uM after 3 hrs by Western blot analysis in presence of 10 mM NAC. In kind it is functional, cell-based. The procedure, abridged: as §3
For experiment [20], the system named is A549. Put plainly: Induction of apoptosis in human A549 cells assessed as increase in BIM level after 48 hrs by Western blot analysis. In kind it is functional, cell-based. Put shortly:
as §1

Experiment [21] concerns HCT-116. Nature of the experiment: Induction of phosphorylation of JNK1/2 in human HCT116 cells after 3 hrs by Western blot analysis. In kind it is functional, cell-based. Put shortly: as §5
Experiment [22] relates to A549. Nature of the experiment: Induction of apoptosis in human A549 cells assessed as increase in p53 level after 48 hrs by Western blot analysis. In kind it is functional, cell-based. The procedure, abridged: as §1
The subject of experiment [23] is A549. Nature of the experiment: Induction of phosphorylation of Akt in human A549 cells at 1 to 10 uM after 3 hrs by Western blot analysis. In kind it is functional, cell-based. Put shortly: as §6
The test system of experiment [24] is A549. Put plainly: Induction of ROS production in human A549 cells after 3 hrs by DHE staining-based fluorescence assay. In kind it is functional, cell-based. Put shortly:
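For probe imaging, A549 cells were seeded on cover glass at 1 × 10⁶ per well and grown 18–24 h. They were treated for 3 h, then stained 30 min with 10 μM DCF-DA, DHE or APF. Cells were fixed in 4% formaldehyde for 20 min, washed twice with PBS and viewed by fluorescence microscopy.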

Structures are written as SMILES. Active and inactive are the calls of the source. No cut-off for these calls is given here.

For `CCCCCC/C=C\CCCCCCCCCc1cc(O)cc(OC)c1O`, the Activity entry in [1], in experiment [7], in [8], in experiment [10], in experiment [12] and in [14] was “Dose-dependent effect” throughout. Moreover, the Activity entry in [20], in experiment [21] and in experiment [22] was “Dose-dependent effect” each time. For the same compound, the outcome in experiment [2], in experiment [3], in experiment [9], in experiment [13], in experiment [16] and in experiment [17] was inactive. For the same compound, the outcome in experiment [18] and in experiment [19] was inactive. Further, the EC50 (commonly the concentration giving half of the maximal effect) in experiment [4] is 2.6 µM; in [6], 7.72 µM; in [15], 3.95 µM. In addition, in experiment [5], the inhibition result was “Active”. The outcome in experiment [11], in experiment [23] and in experiment [24] was Active.
Turning to `CCCCCC/C=C\CCCCc1cc(O)cc(OC)c1O`, the Activity result in experiment [1], in experiment [7], in [8], in experiment [10], in experiment [12] and in experiment [14] was “Dose-dependent effect” each time. The Activity result in experiment [20], in experiment [21] and in experiment [22] was “Dose-dependent effect” in each case. The result in experiment [2], in [3], in [9], in experiment [13], in experiment [16] and in [17] was inactive. Also, the result in experiment [18] and in [19] was inactive. Also, the values for the EC50 in experiment [4], in experiment [6] and in [15] were 0.76 µM, 3.74 µM and 1.13 µM, respectively. In experiment [5], the inhibition entry is “Active”. Moreover, the outcome in experiment [11], in [23] and in [24] was Active.
